Converted amounts (≈) assume the structure as drawn. The source made the active and inactive calls. The rule behind the calls is not given here.
What was measured:
Thymidylate synthase [1] = target: T1, Thymidylate synthase (Homo sapiens, UniProt P04818); experiment: Inhibition of human TS at 30 uM by spectrophotometric analysis
How it was run: (§1)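 Purified human enzymes screened in continuous spectrophotometric assays. DMSO was kept below the level affecting activity: under 5% for hDHFR and under 8% for hTS.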
Target sequence in this assay (P04818 2-313 limits assumed): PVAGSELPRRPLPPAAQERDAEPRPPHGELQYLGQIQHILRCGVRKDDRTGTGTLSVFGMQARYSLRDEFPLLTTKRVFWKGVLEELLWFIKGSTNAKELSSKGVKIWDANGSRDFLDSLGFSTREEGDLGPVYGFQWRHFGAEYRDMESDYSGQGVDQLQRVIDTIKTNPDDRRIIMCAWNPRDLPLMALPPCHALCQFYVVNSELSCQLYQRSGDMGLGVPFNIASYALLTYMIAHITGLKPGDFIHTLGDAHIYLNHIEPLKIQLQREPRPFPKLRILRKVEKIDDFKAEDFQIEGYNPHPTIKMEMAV

Dihydrofolate reductase = target: T2, Dihydrofolate reductase (Homo sapiens, UniProt P00374); experiment: Inhibition of human DHFR by spectrophotometric analysis
T2 sequence (P00374 whole entry): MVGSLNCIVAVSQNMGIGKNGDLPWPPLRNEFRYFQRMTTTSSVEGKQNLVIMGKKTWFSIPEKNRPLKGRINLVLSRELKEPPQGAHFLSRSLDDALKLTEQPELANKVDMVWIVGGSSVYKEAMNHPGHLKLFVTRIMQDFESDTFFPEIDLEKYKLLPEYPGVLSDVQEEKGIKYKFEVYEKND

Leishmania mexicana [2] = experiment: Antiparasitic activity against Leishmania mexicana promastigotes assessed as parasite growth at 50 ug/mL; type: functional
How it was run: (§2)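 Promastigotes grown from 10^5 parasites/mL and harvested in exponential phase at 2 × 10^7/mL. For the assay they were plated at 10^6 cells/mL in 96-well format, so cells were leaving exponential phase for stationary phase. Compound was given at 50 μg/mL alone or together with pyrimethamine at 30 μg/mL. Percent growth inhibition was compared between the single agent and the combination.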

[3] = Toxicity against human MRC5 cells assessed as growth inhibition at 100 ug/mL; type: cell-based; settings: read-out: GI
How it was run: (§3)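 MRC-5 human fibroblasts were grown at 37 °C, 5% CO2, in DMEM with 10% heat-inactivated FBS and extra glutamine. Cells were seeded so that control wells were confluent after 72 h of incubation with compound. Alamar Blue optical density was the read-out. Values are mean ± SD of three independent experiments.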

[4] = target: T3, Dihydrofolate reductase (Homo sapiens) (UniProt P00374); experiment: Inhibition of human DHFR at 30 uM by spectrophotometric analysis; how it was run: as §1
T3 sequence (whole entry): T2 sequence (P00374 whole entry)

Leishmania major = experiment: Antiparasitic activity against Leishmania major promastigotes assessed as parasite growth at 50 ug/mL; type: functional; how it was run: as §2
Leishmania mexicana [5] = experiment: Inhibition of pteridine reductase in Leishmania mexicana promastigote assessed as increase in pyrimethamine-induced growth inhibition by measuring parasite growth at 50 ug/mL; parameters: scale not given: the % may be the effect or the level left
How it was run: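 Promastigotes plated at 10^6 cells/mL, leaving exponential and entering stationary phase. Exposed to compound at 50 μg/mL alone or together with pyrimethamine at 30 μg/mL. Percent growth inhibition with compound alone compared with that of each compound plus PYR.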

Thymidylate synthase [6] = target: T1, Thymidylate synthase; experiment: Inhibition of human TS at 15 uM by spectrophotometric analysis; how it was run: as §1
Target sequence in this assay (P04818 2-313 limits assumed): as the sequence (P04818 2-313 limits assumed) above

Leishmania mexicana [7] = experiment: Inhibition of pteridine reductase in Leishmania mexicana promastigote assessed as reduction in cell survival upon H2O2 exposure at ED50 after 48 hrs at 28 degC relative to control
How it was run: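 L. mexicana promastigotes plated at 10^5 cells/mL and pretreated with compound for 48 h at 28 °C. Then diluted to 2 × 10^4 cells/mL and exposed to increasing H2O2 concentrations for 45 min. Surviving motile parasites counted on a Neubauer grid. Compound-treated, non-H2O2 sample taken as 100%; compared against untreated H2O2-exposed series.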

Leishmania mexicana [8] = experiment: Inhibition of pteridine reductase in Leishmania mexicana promastigote assessed as increase in pyrimethamine cytotoxicity by Chou-Talalay method
MRC5 = experiment: Toxicity against human MRC5 cells assessed as growth inhibition at 50 ug/mL; type: cell-based; how it was run: as §3
Thymidylate synthase [9] = target: T1, Thymidylate synthase; experiment: Inhibition of human TS at 50 uM by spectrophotometric analysis; how it was run: as §1
Target sequence in this assay (P04818 2-313 limits assumed): as the sequence (P04818 2-313 limits assumed) above

[10] = target: T4, Pteridine reductase 1 (Leishmania major) (UniProt Q01782)
T4 sequence (whole entry): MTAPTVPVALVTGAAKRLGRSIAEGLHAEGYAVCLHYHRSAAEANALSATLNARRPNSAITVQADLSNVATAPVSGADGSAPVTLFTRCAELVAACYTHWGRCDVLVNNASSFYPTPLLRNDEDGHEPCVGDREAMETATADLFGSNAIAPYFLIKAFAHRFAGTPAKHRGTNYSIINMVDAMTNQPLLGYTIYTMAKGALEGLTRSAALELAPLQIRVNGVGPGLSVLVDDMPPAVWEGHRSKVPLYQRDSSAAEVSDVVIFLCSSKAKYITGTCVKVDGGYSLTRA

[11] = Toxicity against human MRC5 cells assessed as growth inhibition; type: cell-based; settings: read-out: ED50 (the source's name); how it was run: as §3
Thymidylate synthase [12] = target: T1, Thymidylate synthase; experiment: Inhibition of human TS by spectrophotometric analysis
Target sequence in this assay (P04818 whole entry): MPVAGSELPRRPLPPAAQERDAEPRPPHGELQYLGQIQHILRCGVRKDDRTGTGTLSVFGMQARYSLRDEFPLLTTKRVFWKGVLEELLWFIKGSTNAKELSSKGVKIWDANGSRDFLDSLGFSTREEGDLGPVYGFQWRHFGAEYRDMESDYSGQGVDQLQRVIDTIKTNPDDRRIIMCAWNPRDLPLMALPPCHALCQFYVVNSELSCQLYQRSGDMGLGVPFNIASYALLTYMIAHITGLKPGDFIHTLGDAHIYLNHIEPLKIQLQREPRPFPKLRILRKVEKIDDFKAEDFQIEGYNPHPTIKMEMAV

CCc1ccc(NCc2cnc3nc(N)nc(N)c3n2)cc1C(=O)N1CCC(C(=O)OC)CC1
inhibition (Thymidylate synthase [1]): inactive
Ki (Dihydrofolate reductase): 4.68 µM

CCOC(=O)CN(Cc1cnc2nc(N)nc(N)c2n1)c1ccc(C(=O)N2CCC(C(=O)OC)CC2)cc1
Activity (Leishmania mexicana [2]): 102.3%
inhibition at 100 ug/mL [3]: 28%
inhibition (Thymidylate synthase [1]): inactive
inhibition [4]: inactive
Activity (Leishmania major): 100.8%
Activity (Leishmania mexicana [5]): 21.9%

COC(=O)C1CCN(C(=O)c2ccc(N(C)Cc3cnc4nc(N)nc(N)c4n3)cc2)CC1
inhibition (Thymidylate synthase [6]): inactive

Nc1nc(N)c2nc(CNc3ccc(C(=O)N4CCC(C(=O)O)CC4)cc3)cnc2n1
inhibition (Thymidylate synthase [6]): inactive

COC(=O)C1CCN(C(=O)c2ccc(NCc3cnc4nc(N)nc(N)c4n3)cn2)CC1
Activity (Leishmania mexicana [2]): 95.6%
inhibition (Leishmania mexicana [7]): Active
fractional inhibitory concentration index (FICI) (Leishmania mexicana [8]): 1.51
Activity (MRC5): Non-toxic
inhibition (Thymidylate synthase [9]): inactive
inhibition [4]: inactive
Activity (Leishmania major): 103.4%
Activity (Leishmania mexicana [5]): 17.6%
FICI [10]: 0.8

NC(=O)C1CCN(C(=O)c2ccc(NCc3cnc4nc(N)nc(N)c4n3)cc2)CC1
Activity (Leishmania mexicana [2]): 88.5%
GI50 [11]: 51 µg/mL (≈ 121 µM)
inhibition (Thymidylate synthase [6]): inactive
Activity (Leishmania major): 121.2%
Activity (Leishmania mexicana [5]): 15.7%

CCc1nc(N)nc(N)c1-c1ccc(Cl)cc1 [PYRIMETHAMINE]
Activity (Leishmania mexicana [2]): 102.5%
GI50 [11]: 16.2 µg/mL (≈ 65.1 µM)
Activity (Leishmania major): 68%

CCc1cc(C(=O)N2CCC(C(=O)OC)CC2)ccc1NCc1cnc2nc(N)nc(N)c2n1
Activity (Leishmania mexicana [2]): 90.6%
GI50 [11]: 21.8 µg/mL (≈ 46.9 µM)
inhibition (Thymidylate synthase [1]): inactive
inhibition [4]: inactive
Activity (Leishmania major): 104.2%
Activity (Leishmania mexicana [5]): 19.6%

COC(=O)C1CCN(C(=O)c2ccc(NCc3cnc4nc(N)nc(N)c4n3)cc2)CC1
Activity (Leishmania mexicana [2]): 111.6%
inhibition (Leishmania mexicana [7]): Active
fractional inhibitory concentration index (FICI) (Leishmania mexicana [8]): 2.05
GI50 [11]: 23.4 µg/mL (≈ 53.6 µM)
Ki (Thymidylate synthase [12]): Not Active
Ki (Dihydrofolate reductase): 10 µM
Activity (Leishmania major): 99.6%
Activity (Leishmania mexicana [5]): 24.4%
FICI [10]: 0.75

COC(=O)C1CCN(C(=O)c2ccc(N(CCO)Cc3cnc4nc(N)nc(N)c4n3)cc2)CC1
Activity (Leishmania mexicana [2]): 100.1%
Activity (MRC5): Non-toxic
Ki (Thymidylate synthase [12]; read-out: Ki): 64 µM
Activity (Leishmania major): 122.2%
Activity (Leishmania mexicana [5]): 12.9%
